Usually Ki stands for a measure of affinity in units of concentration, obtained from inhibition or displacement. A higher Ki goes with a looser hold on the target. The Km is the concentration of substrate that gives half-maximal velocity. Usually Vmax stands for the top rate of the reaction or transport when substrate is in excess.

6 molecules from ChEMBL document CHEMBL4004850, “Rational design of reversible inhibitors for trehalose 6-phosphate phosphatases” (Eur J Med Chem, 2017) can be followed below.

The nature of data set [1]: Inhibition of Salmonella typhimurium T6PP using T6P as substrate by Lineweaver-Burk plot analysis. More on the design: species or system Salmonella enterica subsp. enterica serovar Typhimurium. Put shortly:
(§1)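 Continuous phosphate-release assay (EnzChek, MESG/purine nucleoside phosphorylase) at 25 °C. Initial velocities of T6P hydrolysis by T6PP were taken at varied T6P with inhibitor at 0, Ki and 2×Ki. Km and Vmax come from double-reciprocal plots.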

A short description of data set [2]: Inhibition of Ascaris suum T6PP using T6P as substrate by Lineweaver-Burk plot analysis.
The test system of data set [3] is Shigella boydii. The data set can be described thus: Inhibition of Shigella boydii T6PP assessed as Km for substrate using T6P as substrate by Lineweaver-Burk plot analysis. Put shortly:
as §1

Another data set relates to Escherichia coli. The conditions noted are these: 200 uM.
The test system of data set [4] is Salmonella enterica subsp. enterica serovar Typhimurium. The data set can be described thus: Inhibition of Salmonella typhimurium T6PP assessed as Vmax for substrate using T6P as substrate by Lineweaver-Burk plot analysis. Put shortly: as §1
The nature of data set [5]: Inhibition of Shigella boydii T6PP using T6P as substrate by Lineweaver-Burk plot analysis. Put shortly: as §1
For data set [6], the system named is Shigella boydii. In words: Inhibition of Shigella boydii T6PP assessed as Vmax for substrate using T6P as substrate by Lineweaver-Burk plot analysis. Put shortly: as §1
Data set [7] concerns Bacteroides thetaiotaomicron. The conditions noted are these: 200 uM.
Data set [8] has as its system Salmonella enterica subsp. enterica serovar Typhimurium. In words: Inhibition of Salmonella typhimurium T6PP assessed as Km for substrate using T6P as substrate by Lineweaver-Burk plot analysis. Put shortly: as §1
In data set [9] the test system is Ascaris suum. The data set can be described thus: Inhibition of Ascaris suum T6PP assessed as Vmax for substrate using T6P as substrate by Lineweaver-Burk plot analysis. Put shortly: as §1
In a further data set the target is T1, Trehalose-phosphatase (Brugia malayi, UniProt A8NS89).
T1 sequence (A8NS89 whole entry): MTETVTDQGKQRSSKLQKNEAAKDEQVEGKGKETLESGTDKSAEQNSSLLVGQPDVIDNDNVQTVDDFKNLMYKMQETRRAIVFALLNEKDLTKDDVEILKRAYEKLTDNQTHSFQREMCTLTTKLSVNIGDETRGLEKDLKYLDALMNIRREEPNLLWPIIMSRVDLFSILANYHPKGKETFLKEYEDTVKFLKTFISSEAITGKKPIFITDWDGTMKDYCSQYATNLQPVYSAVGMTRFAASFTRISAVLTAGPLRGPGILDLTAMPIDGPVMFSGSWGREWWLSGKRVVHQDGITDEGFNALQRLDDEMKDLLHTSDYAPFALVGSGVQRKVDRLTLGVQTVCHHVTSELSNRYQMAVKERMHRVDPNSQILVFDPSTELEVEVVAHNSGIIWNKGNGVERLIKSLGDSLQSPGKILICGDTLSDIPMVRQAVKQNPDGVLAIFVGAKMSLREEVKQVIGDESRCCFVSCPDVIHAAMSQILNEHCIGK
In words: Competitive inhibition of Brugia malayi T6PP using T6P as substrate by Lineweaver-Burk plot analysis. Put shortly: as §1

Data set [10] relates to Ascaris suum. The data set can be described thus: Inhibition of Ascaris suum T6PP assessed as Km for substrate using T6P as substrate by Lineweaver-Burk plot analysis. Put shortly:
as §1

Data set [11] has as its system Ascaris suum. The data set can be described thus: Inhibition of Ascaris suum T6PP using T6P as substrate assessed as fraction of enzyme unbound with compound by measuring ratio of initial velocities of T6P substrate hydrolysis in presence and absence of compound at 1 mM after 5 mins by BioMol green dye based HTS assay. Put shortly: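 T6P is at half saturation ([T6P] = Km), with and without 1 mM inhibitor, at 25 °C. Released phosphate is detected with dye (30 min incubation) by A625. The reported value is V_I/V, the initial-velocity ratio.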

Data set [12] addresses T2, Trehalose-phosphatase (Brugia malayi) (UniProt A8NS89).
T2 sequence (whole entry): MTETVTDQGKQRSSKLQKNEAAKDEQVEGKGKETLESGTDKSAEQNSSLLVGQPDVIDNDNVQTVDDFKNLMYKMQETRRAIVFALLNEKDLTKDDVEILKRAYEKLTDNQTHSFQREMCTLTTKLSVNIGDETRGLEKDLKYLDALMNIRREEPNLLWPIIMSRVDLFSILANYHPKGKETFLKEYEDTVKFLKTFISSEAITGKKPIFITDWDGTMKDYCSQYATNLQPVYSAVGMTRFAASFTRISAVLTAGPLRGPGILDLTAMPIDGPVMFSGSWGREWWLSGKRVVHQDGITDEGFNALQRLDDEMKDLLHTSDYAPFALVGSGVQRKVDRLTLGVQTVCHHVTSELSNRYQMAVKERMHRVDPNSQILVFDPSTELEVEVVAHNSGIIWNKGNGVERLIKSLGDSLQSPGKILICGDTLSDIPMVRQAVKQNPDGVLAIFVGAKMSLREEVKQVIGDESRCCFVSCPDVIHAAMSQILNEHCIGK
In words: Inhibition of Brugia malayi T6PP using T6P as substrate assessed as fraction of enzyme unbound with compound by measuring ratio of initial velocities of T6P substrate hydrolysis in presence and absence of compound at 1 mM […] by BioMol green dye based HTS assay.

Data set [13] has as its system Salmonella enterica subsp. enterica serovar Typhimurium. In words: Inhibition of Salmonella typhimurium T6PP using T6P as substrate assessed as fraction of enzyme unbound with compound by measuring ratio of initial velocities of T6P substrate hydrolysis in presence and absence of compound at 1 mM after 5 mins by BioMol green dye based HTS assay. Put shortly: (§2)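 Freshly purified St-T6PP or Sb-T6PP (5–25 nM) in 50 mM Hepes pH 7.5, 25 mM NaCl, 2 mM MgCl₂, 5% glycerol at 25 °C. T6P at half saturation (Km) for each enzyme. Hydrolysis rate was compared with and without 1 mM inhibitor; phosphate read at 625 nm after 30 min incubation. The ratio VI/V gives the fraction of enzyme not inhibitor-bound.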

Data set [14] concerns Shigella boydii. The data set can be described thus: Inhibition of Shigella boydii T6PP using T6P as substrate assessed as fraction of enzyme unbound with compound by measuring ratio of initial velocities of T6P substrate hydrolysis in presence and absence of compound at 1 mM after 5 mins by BioMol green dye based HTS assay. Put shortly:
as §2

Substrate in data set [15]: CCCCCCCCc1ccc(O[C@H]2O[C@H](COS(=O)(=O)O)[C@@H](O)[C@H](O)[C@H]2O)cc1
The conditions noted are these: Pseudomonas putida KT2440; 200 uM.

Substrate in data set [16]: CCCCCCCCc1ccc(O[C@H]2O[C@H](COS(=O)(=O)O)[C@@H](O)[C@H](O)[C@H]2O)cc1
The conditions noted are these: Pseudomonas putida KT2440; 200 uM. This is another data set of the same source.

Substrate in data set [17]: O=P(O)(O)OC[C@H]1O[C@@H](Oc2ccccc2)[C@H](O)[C@@H](O)[C@@H]1O
The data set can be described thus: Activity at Brugia malayi T6PP.

Compound in data set [18]: O=S(=O)(O)OC[C@H]1O[C@@H](Oc2ccccc2)[C@H](O)[C@@H](O)[C@@H]1O
The data set can be described thus: (§3) Reversible competitive inhibition of Brugia malayi T6PP assessed as Vmax for substrate using T6P as substrate by Lineweaver-Burk plot analysis.

Compound in data set [19]: O=S(=O)(O)OC[C@H]1O[C@H](Oc2ccccc2)[C@H](O)[C@@H](O)[C@@H]1O
Described as §3.

Compound in data set [20]: CCCCCCc1ccc(O[C@H]2O[C@H](COS(=O)(=O)O)[C@@H](O)[C@H](O)[C@H]2O)cc1
The data set can be described thus: (§4) Competitive inhibition of Brugia malayi T6PP assessed as Km for substrate using T6P as substrate by Lineweaver-Burk plot analysis. Put shortly: as §1

Compound in data set [21]: CCCCCCCCc1ccc(O[C@@H]2O[C@H](COS(=O)(=O)O)[C@@H](O)[C@H](O)[C@H]2O)cc1
The description is as §4. Put shortly: as §1

Compound in data set [22]: O=S(=O)(O)OC[C@H]1O[C@H](OCc2ccccc2)[C@H](O)[C@@H](O)[C@@H]1O
The description is as §4. Put shortly: as §1

Compound in data set [23]: CCCCCCCCc1ccc(O[C@H]2O[C@H](COS(=O)(=O)O)[C@@H](O)[C@H](O)[C@H]2O)cc1
The data set is described as §4. Put shortly: as §1

Compound in data set [24]: CCCCCCc1ccc(O[C@H]2O[C@H](COS(=O)(=O)O)[C@@H](O)[C@H](O)[C@H]2O)cc1
In words: (§5) Competitive inhibition of Brugia malayi T6PP assessed as Vmax for substrate using T6P as substrate by Lineweaver-Burk plot analysis. Put shortly:
as §1

Compound in data set [25]: CCCCCCCCc1ccc(O[C@@H]2O[C@H](COS(=O)(=O)O)[C@@H](O)[C@H](O)[C@H]2O)cc1
Described as §5. Put shortly: as §1

Compound in data set [26]: O=S(=O)(O)OC[C@H]1O[C@H](OCc2ccccc2)[C@H](O)[C@@H](O)[C@@H]1O
Described as §5. Put shortly: as §1

Compound in data set [27]: CCCCCCCCc1ccc(O[C@H]2O[C@H](COS(=O)(=O)O)[C@@H](O)[C@H](O)[C@H]2O)cc1
The description is as §5. Put shortly: as §1

Compound in data set [28]: O=S(=O)(O)OC[C@H]1O[C@@H](Oc2ccccc2)[C@H](O)[C@@H](O)[C@@H]1O
The data set can be described thus: (§6) Reversible competitive inhibition of Brugia malayi T6PP assessed as Km for substrate using T6P as substrate by Lineweaver-Burk plot analysis.

Compound in data set [29]: O=S(=O)(O)OC[C@H]1O[C@H](Oc2ccccc2)[C@H](O)[C@@H](O)[C@@H]1O
The description is as §6.

In the case of `CCCCCCCCc1ccc(O[C@H]2O[C@H](COS(=O)(=O)O)[C@@H](O)[C@H](O)[C@H]2O)cc1`, the Ki is 56 µM in data set [1], 80 to 84 µM in data set [2], 21 µM in data set [5] and 5.3 µM on Trehalose-phosphatase. Further, the results for the Km (in the data set with Shigella boydii [3]; in data set [8]; in the data set on Ascaris suum [10]) were 246 µM, 387 µM and 406 µM, respectively. Further, the maximum rate (Vmax) is 0.0605 µM/s with Escherichia coli; 0.173 µM/s in [4]; 0.897 µM/s with Shigella boydii [6]; 0.0788 µM/s in data set [7]; 0.48 µM/s with Ascaris suum [9].
`CCCCCCc1ccc(O[C@@H]2O[C@H](COS(=O)(=O)O)[C@@H](O)[C@H](O)[C@H]2O)cc1`: the inhibition constant Ki was > 400 µM in [1], 200 µM in [2], 140 µM in data set [5] and 200 µM at Trehalose-phosphatase. Moreover, the Km in the data set on Shigella boydii [3] is 231 µM. The Vmax in the data set with Shigella boydii [6] amounted to 0.534 µM/s.
Consider `O=S(=O)(O)OC[C@H]1O[C@H](O[C@H]2O[C@H](CO)[C@@H](O)[C@H](O)[C@H]2O)[C@H](O)[C@@H](O)[C@@H]1O`, for which the inhibitory constant (Ki) in data set [1] worked out at 180 µM; in data set [2] it was 50 µM; in data set [5], 330 µM; on Trehalose-phosphatase it was 80 µM. Besides, the Ratio turned out to be 0.21 in the data set with Ascaris suum [11], 0.13 in data set [12], 0.01 in [13] and 0.22 in the data set with Shigella boydii [14].
Take `O=S(=O)(O)OC[C@H]1O[C@@H](Oc2ccc(-c3ccccc3)cc2)[C@H](O)[C@@H](O)[C@@H]1O`: in data set [2], the affinity corresponds to a Ki of 1800 µM. In addition, the Ratio was 0.9 with Ascaris suum [11], 0.58 in [12], 0.85 in data set [13] and 0.84 in the data set on Shigella boydii [14]. Also, in the data set with Ascaris suum [9], the Vmax stood at 0.436 µM/s. Further, the Michaelis constant (Km) in the data set on Ascaris suum [10] was 290 µM.

B1: D-glycero-beta-D-manno-heptose-1,7-bisphosphate 7-phosphatase (Pseudomonas putida (strain ATCC 47054 / DSM 6125 / NCIMB 11950 /KT2440)), Q88RS0 (protein)
chain: MKLLILDRDGVINYDSDAYIKTLEEWVPIPGSVDAIAQLSKAGWTVAVATNQSGIARGYYPLATLEAMHARLRALVAEQGGEVGHIVYCPHGPDEGCDCRKPKPGMLRAIAEHYQIGLEGVWFVGDSKGDLEAALAVGAQPVLVKTGKGERTLEKGVPETTLIFDDLAAIARELI
B1: the Vmax worked out at 0.106 µM/s in data set [15] and 0.0175 µM/s in [16].

B2: Trehalose-phosphatase (Brugia malayi), A8NS89 (protein)
chain: MTETVTDQGKQRSSKLQKNEAAKDEQVEGKGKETLESGTDKSAEQNSSLLVGQPDVIDNDNVQTVDDFKNLMYKMQETRRAIVFALLNEKDLTKDDVEILKRAYEKLTDNQTHSFQREMCTLTTKLSVNIGDETRGLEKDLKYLDALMNIRREEPNLLWPIIMSRVDLFSILANYHPKGKETFLKEYEDTVKFLKTFISSEAITGKKPIFITDWDGTMKDYCSQYATNLQPVYSAVGMTRFAASFTRISAVLTAGPLRGPGILDLTAMPIDGPVMFSGSWGREWWLSGKRVVHQDGITDEGFNALQRLDDEMKDLLHTSDYAPFALVGSGVQRKVDRLTLGVQTVCHHVTSELSNRYQMAVKERMHRVDPNSQILVFDPSTELEVEVVAHNSGIIWNKGNGVERLIKSLGDSLQSPGKILICGDTLSDIPMVRQAVKQNPDGVLAIFVGAKMSLREEVKQVIGDESRCCFVSCPDVIHAAMSQILNEHCIGK
B2: the kcat in [17] is 1.4 ×10⁻² /s. Also, the Vmax in data set [18] came out at 0.57 µM/s; in data set [19], 0.496 µM/s; in data set [24], 0.375 µM/s; in data set [25] it was 0.584 µM/s; in data set [26], 0.457 µM/s; in [27] it was 0.924 µM/s. Also, the Michaelis constant (Km) in [20] was found to be 234 µM; in data set [21], 156 µM; in data set [22] it was 127 µM; in data set [23] it was 229 µM; in data set [28], 126 µM; in data set [29] it was 109 µM.
